IDH1 R132H inh = blocks human IDH1 R132H reductase activity. diaphorase/resazurin fluorescence, 60 min. inhibition, % at 10 µM. hit rate 0.18% among 70,000. AID 624101; in the data active = inhibition above about 34%; inconclusive = no clear call, values can overlap the other calls; inactive = below about 11%;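 note: 0% = DMSO and 100% = no enzyme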
Target sequence (O75874 whole entry R132H): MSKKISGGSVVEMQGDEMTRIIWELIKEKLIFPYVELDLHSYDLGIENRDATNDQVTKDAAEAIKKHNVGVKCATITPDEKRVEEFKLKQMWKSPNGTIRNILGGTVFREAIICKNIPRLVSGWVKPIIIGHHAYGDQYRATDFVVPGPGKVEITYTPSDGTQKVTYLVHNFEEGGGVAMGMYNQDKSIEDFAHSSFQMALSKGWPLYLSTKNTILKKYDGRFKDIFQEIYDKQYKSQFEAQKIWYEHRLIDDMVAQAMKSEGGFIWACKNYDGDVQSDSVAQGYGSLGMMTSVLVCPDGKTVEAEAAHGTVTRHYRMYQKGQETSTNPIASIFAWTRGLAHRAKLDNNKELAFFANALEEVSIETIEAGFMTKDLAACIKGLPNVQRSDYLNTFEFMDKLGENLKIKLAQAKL
Pf Dd2 inh = P. falciparum Dd2 growth inhibition | SYBR Green, 72 h; active compounds read low | activity change, % at 10 µM | hit rate 2.3% among 94,000; in the data active = activity change below about -80%; inconclusive = no clear call, values can overlap the other calls
GASC1 inh = inhibitors of human demethylase GASC-1 KDM4C. Q9H3R0. inhibition, % at 12.5 µM. GST-KDM4C 2-372, H3K9me3 peptide, LANCE TR-FRET. AID 720574. hit rate 0.15% among 96,000;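 active = mean replicate inhibition above about 25%, with at least 55% of replicates also reaching it, limit read from the data, passing the limit was not always enough; inconclusive = only one of those two conditions met; inactive = neither condition met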
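Compound: one test concentration per compound; Material: GST-GASC-1 enzyme fragment 2-372; Amount: GASC-1 enzyme at 10 nM final in reaction; Also added: H3K9me3 peptide substrate, Fe(II), 2-oxoglutarate; Technique: LANCE TR-FRET; Times: 30 min demethylation and 1 h detection at room temperature.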
T cruzi growth-1 = inhibitors of T. cruzi proliferation. hit rate 5.9% among 77,000. AID 624255. T. cruzi beta-gal in NIH3T3, GalScreen luminescence, 90 h. inhibition, % at 8.34 µM;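 active = mean inhibition above about 93%, with at least 55% of replicates each passing it, limit read from the data, passing the limit was not always enough; inconclusive = only one of those two conditions holds; inactive = neither condition holds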
T cruzi growth-2 = inhibitors of T. cruzi proliferation; shares compounds with T cruzi growth-1; T. cruzi beta-gal in NIH3T3, GalScreen luminescence, 90 h; inhibition, % at 8.35 µM; hit rate 72% among 5,600; AID 651739;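 active = mean replicate inhibition above about 95% and at least 55% of replicates individually reaching it, limit read from the data; inconclusive = only one of the two criteria is met; inactive = neither criterion is met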
T cruzi growth-3 = Trypanosoma cruzi proliferation inhibition. inhibition, % at 2.09 µM. shares compounds with T cruzi growth-1. T. cruzi beta-gal in NIH3T3, GalScreen luminescence, 90 h. AID 651740. hit rate 21% among 5,600;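 active = mean inhibition above about 95%, with at least 55% of replicates also reaching it, limit read from the data; inconclusive = meets just one of the two conditions; inactive = meets neither condition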;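 note: plate controls were neutral control median for no effect and positive control median for full effect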
NIH3T3 tox = NIH/3T3 (mouse) viability loss; shares compounds with T cruzi growth-1; NIH/3T3 viability, CellTiter-Glo ATP luminescence, 90 h; cytotoxicity (signal decrease), % at 8.35 µM; hit rate 14% among 5,600; AID 651742;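 active = mean signal decrease across replicates above about 35% based on untreated-well scatter, with enough replicates individually passing, limit read from the data; inconclusive = no rule stated though some were filed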;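 note: 0% = median of neutral control wells and 100% = median of positive control wells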
NIH3T3 tox 2 = cytotoxicity in mouse NIH/3T3 fibroblasts | shares compounds with T cruzi growth-1 | NIH/3T3 viability, CellTiter-Glo ATP luminescence, 90 h | inhibition, % at 24.9 µM | AID 651744 | hit rate 56% among 5,600;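 active = mean loss of cell viability signal at or above a set limit, and enough replicates individually reaching it; inconclusive = meets only the mean limit or only the replicate share; inactive = meets neither condition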;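 note: 0% = median of neutral control wells and 100% = median of positive control wells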
* hit, by the source's call; ? = inconclusive; / = no result given. This is a sample that favours compounds with a hit; in the whole collection about 5.8% have one here.

SMILES | IDH1 R132H inh | Pf Dd2 inh | GASC1 inh | T cruzi growth-1 | T cruzi growth-2 | T cruzi growth-3 | NIH3T3 tox | NIH3T3 tox 2
N#Cc1cccc(-c2ccc([C@H]3[C@H]4CN(C(=O)Cc5ccncc5)CCCCN4[C@H]3CO)cc2)c1 | / | -8.5 | -0.1 | 105.4* | 84.2 | 35.4 | -2.6 | 46.6*
C=CCN1CC[C@]2(C)c3cc(O)ccc3CC1[C@@H]2C | 0.2 | / | / | / | / | / | / | /
O=C(Cc1ccccc1)N1CCCCN2[C@H](CO)[C@H](c3ccc(C#CC4(O)CCCC4)cc3)[C@@H]2C1 | / | 2.1 | -0.9 | 103.4* | 76.0 | 39.0 | 11.2 | 14.9
CC[C@@H]1/C=C\C=C\C[C@H](C)[C@@H](O)[C@](C)(O)C(=O)[C@H](C)[C@@H](O)[C@H](C)C(=O)[C@H](C)[C@@H](O)[C@H](C)/C=C/C(=O)O[C@H]2[C@@H](C)[C@@H](CC1)O[C@@]1(CC[C@@H](C)[C@@H](C[C@H](C)O)O1)[C@@H]2C | 0.0 | / | / | / | / | / | / | /
OC[C@H]1Nc2ccc(C#Cc3cccnc3)cc2[C@H]2NCC[C@H]21 | / | -88.4* | 2.3 | / | / | / | / | /
O=C(Cc1ccccc1)N1CCCCN2[C@@H](CO)[C@@H](c3ccc(C#CC4(O)CCCC4)cc3)[C@@H]2C1 | / | -28.1 | 0.2 | 93.8 | / | / | / | /
O=C(Cc1cccnc1)N1CCCCN2[C@H](CO)[C@H](c3ccc(/C=C/c4ccccc4)cc3)[C@H]2C1 | / | -44.2 | 0.2 | -215.0 | / | / | / | /
N#Cc1cccc(-c2ccc([C@H]3[C@H]4CN(C(=O)Cc5ccccc5)CCCCN4[C@H]3CO)cc2)c1 | / | -13.5 | -0.5 | ? | 71.2 | -4.1 | 12.0 | 6.5
C=CCN1CCC23c4c5ccc(O)c4OC2/C(=N\NC(=O)c2ccccc2)CCC3(O)C1C5 (centres undefined) | -2.6 | / | / | / | / | / | / | /
O=C(Cc1ccccc1)N1CCCCN2[C@@H](CO)[C@H](c3ccc(C#CC4(O)CCCC4)cc3)[C@@H]2C1 | / | -28.0 | -0.1 | 108.7* | 102.4* | 28.4 | 11.3 | 33.2*
N#Cc1cccc(-c2ccc([C@@H]3[C@H]4CN(C(=O)Cc5ccccc5)CCCCN4[C@H]3CO)cc2)c1 | / | -11.7 | 0.3 | 90.4 | / | / | / | /
COc1ccc2c(c[n+](C)c3c4cc5c(cc4ccc23)OCO5)c1OC | 100.6* | / | / | / | / | / | / | /
CC1C/C=C/C2C3OC3(C)C(C)C3C(Cc4ccccc4)NC(=O)C23OC(=O)O/C=C/C(C)(O)C1=O (centres undefined) | 2.0 | / | / | / | / | / | / | /
O=C(Cc1ccccc1)N1CCCCN2[C@H](C1)[C@@H](c1ccc(C#CC3(O)CCCC3)cc1)[C@@H]2CO | / | -19.2 | -0.1 | 14.9 | / | / | / | /
CC(C)C1(NC(=O)C2CC3c4cccc5[nH]cc(c45)CC3N(C)C2)OC2(O)C3CCCN3C(=O)C(Cc3ccccc3)N2C1=O (centres undefined) | -2.1 | / | / | / | / | / | / | /
COc1ccc(C#Cc2ccc([C@@H]3[C@@H](CO)N4CCCCN(C(=O)Cc5cccnc5)C[C@H]34)cc2)cc1 | / | -40.2 | 0.2 | 100.2* | 106.2* | 37.8 | 24.4 | 105.1*
O=C1/C(=C/c2ccccc2)C[C@@]2(O)C3Cc4ccc(O)c5c4[C@@]2(CCN3CC2CC2)[C@H]1O5 | 0.5 | / | / | / | / | / | / | /
Cc1ccc(OC(=O)N(C)C[C@@H]2OCc3ccccc3-c3c(n(C)c4ccccc34)C(=O)N([C@@H](C)CO)C[C@H]2C)cc1 | / | -83.1* | -3.2 | / | / | / | / | /
O=C(Cc1cccnc1)N1CCCCN2[C@H](CO)[C@@H](c3ccc(/C=C/c4ccccc4)cc3)[C@H]2C1 | / | 9.0 | -0.8 | 105.1* | 108.7* | 72.6 | 33.2 | 103.6*
COc1ccc(C#Cc2ccc([C@@H]3[C@H](CO)N4CCCCN(C(=O)Cc5cccnc5)C[C@@H]34)cc2)cc1 | / | -15.7 | -1.1 | 112.1* | 106.6* | 90.4 | 39.0* | 103.7*
COc1ccc2c(c1OC)CN1CCc3cc4c(cc3C1C2)OCO4 (centres undefined) | -2.7 | / | / | / | / | / | / | /
O=C(Cc1ccncc1)N1CCCCN2[C@@H](CO)[C@@H](c3ccc(C#CC4(O)CCCC4)cc3)[C@@H]2C1 | / | -10.1 | -0.1 | 109.6* | 26.1 | -13.8 | -17.1 | -8.7

Assay outcomes (PubChem)
